The structures appear in SMILES notation.

The source of these data is ChEMBL document CHEMBL1121630, “Prostaglandin analogues possessing antinidatory effects. 1. Modification of the omega chain” (1980).

The species named for this assay is Rattus norvegicus. Briefly: Antinidatory effect was measured in rat relative to that of prostaglandin F2 alpha. In kind it is functional. The method, boiled down:
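Mated Wistar female rats (9 weeks, 180–200 g); sperm in vaginal smear marked day 0. Analogues in 10% EtOH–0.4% Tween 80 in saline (1 mg/mL stock, diluted with saline), given sc twice daily on days 3–5 at three to eight doses, 5–20 rats per dose. Killed day 11; no implantation site = effective. ED50 by Litchfield-Wilcoxon, expressed relative to PGF2α.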
`COC(=O)CCC/C=C\C[C@@H]1[C@@H](/C=C/[C@@H](O)CC(=O)Oc2ccccc2)[C@H](O)C[C@@H]1O`: the Activity is given as less than 1.

In the case of `COC(=O)CCC/C=C\C[C@@H]1[C@@H](/C=C/[C@@H](O)C2C=Cc3ccccc32)[C@H](O)C[C@@H]1O` (stereo partly specified), the Activity is less than 5.

In turn, `COC(=O)CCC/C=C\C[C@@H]1[C@@H](/C=C/[C@@H](O)C[Si](C)(C)c2ccccc2)[C@H](O)C[C@@H]1O` yielded an Activity of less than 1.

Turning to `COC(=O)CCC/C=C\C[C@@H]1[C@@H](/C=C/[C@@H](O)c2cc3ccccc3s2)[C@H](O)C[C@@H]1O`, the Activity is given as 40.

`COC(=O)CCC/C=C\C[C@@H]1[C@@H](/C=C/[C@@H](O)CC(=O)c2cccc(Cl)c2)[C@H](O)C[C@@H]1O`: the Activity is 10.

With `COC(=O)CCC/C=C\C[C@@H]1[C@@H](/C=C/[C@@H](O)CC(=O)c2ccccc2)[C@H](O)C[C@@H]1O`, the Activity is on record as 40.

The molecule `COC(=O)CCC/C=C\C[C@@H]1[C@@H](/C=C/[C@@H](O)c2ccccc2OC)[C@H](O)C[C@@H]1O` had an Activity of less than 2.

On to `COC(=O)CCC/C=C\C[C@@H]1[C@@H](/C=C/[C@@H](O)C2(Sc3ccccc3)CC2)[C@H](O)C[C@@H]1O`, for which the Activity is listed as less than 2.

In the case of `COC(=O)CCC/C=C\C[C@@H]1[C@@H](/C=C/[C@@H](O)C#COc2ccccc2)[C@H](O)C[C@@H]1O`, the Activity is listed as less than 2.

With `COC(=O)CCC/C=C\C[C@@H]1[C@@H](/C=C/[C@@H](O)CC(=O)c2ccc(Cl)cc2)[C@H](O)C[C@@H]1O`, the Activity turned out to be 8.

With `COC(=O)CCC/C=C\C[C@@H]1[C@@H](/C=C/[C@@H](O)C#Cc2ccccc2)[C@H](O)C[C@@H]1O`, the Activity was found to be 40.

With `COC(=O)CCC/C=C\C[C@@H]1[C@@H](/C=C/[C@@H](O)c2cc3ccccc3o2)[C@H](O)C[C@@H]1O`, the Activity worked out at 100.

`COC(=O)CCC/C=C\C[C@@H]1[C@@H](/C=C/[C@@H](O)C(Oc2ccccc2)C(=O)OC)[C@H](O)C[C@@H]1O` (stereo partly specified) came in with an Activity of less than 4.

In the case of `COC(=O)CCC/C=C\C[C@@H]1[C@@H](/C=C/[C@@H](O)CSC2=CCCCC2)[C@H](O)C[C@@H]1O`, the Activity is given as 10.

`COC(=O)CCC/C=C\C[C@@H]1[C@@H](/C=C/[C@@H](O)C#Cc2cccc(Cl)c2)[C@H](O)C[C@@H]1O` returned an Activity of 40.

Take `COC(=O)CCC/C=C\C[C@@H]1[C@@H](/C=C/[C@@H](O)C#Cc2ccc(Cl)cc2)[C@H](O)C[C@@H]1O`: the Activity amounted to 1.
